Laboratory results: ChEMBL document CHEMBL1138564, “Microwave-induced synthesis and anti-microbial activities of 7,10,11,12-tetrahydrobenzo[c]acridin-8(9H)-one derivatives” (2009)

Experiments:
Pseudomonas aeruginosa = test: Antimicrobial activity against Pseudomonas aeruginosa NCIM 2200 at 5 ug/disk after 24 hrs by disk diffusion method; format: functional; conditions: NCIM 2200, 24 h, read-out: DIZ
Outline: (§1)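 Reference disc of ofloxacin at 5 µg/disc, used to check the sensitivity of each bacterial strain. 100 µl of inoculum at 10⁸ CFU/ml was spread on Mueller–Hinton agar and incubated at 37 °C for 24 h. The read-out was inhibition zone diameter.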

Bacillus subtilis = test: Antimicrobial activity against Bacillus subtilis NCIM 2063 at 5 ug/disk after 24 hrs by disk diffusion method; format: functional; conditions: NCIM 2063, 24 h, read-out: DIZ
Outline: (§2)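 Disc diffusion on Mueller–Hinton agar. 100 µl of bacterial suspension at 10⁸ CFU/ml is spread on the plate. Discs carry test compounds at two loadings, dissolved in DMSO; DMSO alone serves as negative control. Ofloxacin disc is the positive reference. Plates are incubated at 37 °C for 24 h, and the inhibition zone diameter is measured.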

Proteus vulgaris = test: Antimicrobial activity against Proteus vulgaris NCIM 2027 at 5 ug/disk after 24 hrs by disk diffusion method; format: functional; conditions: NCIM 2027, 24 h, read-out: DIZ; outline: as §2
Salmonella typhimurium = test: Antimicrobial activity against Salmonella Typhimurium NCIM 2501 at 5 ug/disk after 24 hrs by disk diffusion method; format: functional, Salmonella enterica subsp. enterica serovar Typhimurium; conditions: Salmonella enterica, NCIM 2501, 24 h; read-out: DIZ; outline: as §1
Escherichia coli = test: Antimicrobial activity against Escherichia coli NCIM 2065 at 5 ug/disk after 24 hrs by disk diffusion method; format: functional; conditions: NCIM 2065, 24 h, read-out: DIZ; outline: as §2
Aliivibrio fischeri = test: Antimicrobial activity against Vibrio fischeri NCIM 2154 at 5 ug/disk after 24 hrs by disk diffusion method; format: functional; conditions: NCIM 2154, 24 h, read-out: DIZ; outline: as §1
[1] = system: Rhodococcus corynebacterioides; test: Antimicrobial activity against Corynebacterium rubrum NCIM 2252 at 5 ug/disk after 24 hrs by disk diffusion method; format: functional; conditions: Rhodococcoides corynebacterioides, NCIM 2252, 24 h; read-out: DIZ; outline: as §2
Bacillus cereus = test: Antimicrobial activity against Bacillus cereus NCIM 2155 at 5 ug/disk after 24 hrs by disk diffusion method; format: functional; conditions: NCIM 2155, 24 h, read-out: DIZ; outline: as §2
Staphylococcus = test: Antimicrobial activity against Staphylococcus albus NCIM 2178 at 5 ug/disk after 24 hrs by disk diffusion method; format: functional; conditions: NCIM 2178, 24 h, read-out: DIZ; outline: as §1
Klebsiella aerogenes = test: Antimicrobial activity against Klebsiella aerogenes NCIM 2239 at 5 ug/disk after 24 hrs by disk diffusion method; format: functional; conditions: NCIM 2239, 24 h, read-out: DIZ; outline: as §2
Aspergillus parasiticus = test: Antimicrobial activity against Aspergillus parasiticus NCIM 904 at 10 ug/disk after 72 hrs by disk diffusion method; format: functional; conditions: NCIM 904, 72 h, read-out: DIZ
Outline: (§3)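 Disc diffusion on Sabouraud's dextrose agar. 100 µl of fungal suspension at 10⁶ CFU/ml is spread on the plate. Discs carry test compounds at two loadings in DMSO; DMSO alone is the negative control. Clotrimazole disc is the positive reference. Plates are incubated at 27 °C for 72 h, and the zone of inhibition diameter is measured.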

Trichoderma viride = test: Antimicrobial activity against Trichoderma viride NCIM 1195 at 10 ug/disk after 72 hrs by disk diffusion method; format: functional; conditions: NCIM 1195, 72 h, read-out: DIZ
Outline: (§4)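 Clotrimazole reference disc at 10 µg/disc. Fungal inoculum of 100 µl at 10⁶ CFU/ml was spread on Sabouraud's dextrose agar and incubated at 27 °C for 72 h. The read-out was inhibition zone diameter.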

Aspergillus fumigatus = test: Antimicrobial activity against Aspergillus fumigatus NCIM 902 at 10 ug/disk after 72 hrs by disk diffusion method; format: functional; conditions: NCIM 902, 72 h, read-out: DIZ; outline: as §3
Aspergillus niger = test: Antimicrobial activity against Aspergillus niger NCIM 902 at 10 ug/disk after 72 hrs by disk diffusion method; format: functional; conditions: NCIM 902, 72 h, read-out: DIZ; outline: as §3
Aspergillus flavus = test: Antimicrobial activity against Aspergillus flavus NCIM 902 at 10 ug/disk after 72 hrs by disk diffusion method; format: functional; conditions: NCIM 535, 72 h, in the assay text read “NCIM 535” for “NCIM 902”, read-out: DIZ; outline: as §3
Rhodotorula mucilaginosa = test: Antimicrobial activity against Rhodotorula rubra NCIM 3174 at 10 ug/disk after 72 hrs by disk diffusion method; format: functional; conditions: NCIM 3174, 72 h, read-out: DIZ; outline: as §4
Penicillium chrysogenum = test: Antimicrobial activity against Penicillium chrysogenum NCIM 707 at 10 ug/disk after 72 hrs by disk diffusion method; format: functional; conditions: NCIM 707, 72 h, read-out: DIZ; outline: as §3
Lipomyces lipofer = test: Antimicrobial activity against Lipomyces lipofer NCIM 3252 at 10 ug/disk after 72 hrs by disk diffusion method; format: functional; conditions: NCIM 3252, 72 h, read-out: DIZ; outline: as §3

Row | SMILES | zone of inhibition at 5 µg/disc (Pseudomonas aeruginosa) [mm] | zone of inhibition at 5 µg/disc (Bacillus subtilis) [mm] | zone of inhibition at 5 µg/disc (Proteus vulgaris) [mm] | zone of inhibition at 5 µg/disc (Salmonella typhimurium) [mm] | zone of inhibition at 5 µg/disc (Escherichia coli) [mm] | zone of inhibition at 5 µg/disc (Aliivibrio fischeri) [mm] | zone of inhibition at 5 µg/disc [1] [mm] | zone of inhibition at 5 µg/disc (Bacillus cereus) [mm] | zone of inhibition at 5 µg/disc (Staphylococcus) [mm] | zone of inhibition at 5 µg/disc (Klebsiella aerogenes) [mm] | zone of inhibition at 10 µg/disc (Aspergillus parasiticus) [mm] | zone of inhibition at 10 µg/disc (Trichoderma viride) [mm] | zone of inhibition at 10 µg/disc (Aspergillus fumigatus) [mm] | zone of inhibition at 10 µg/disc (Aspergillus niger) [mm] | zone of inhibition at 10 µg/disc (Aspergillus flavus) [mm] | zone of inhibition at 10 µg/disc (Rhodotorula mucilaginosa) [mm] | zone of inhibition at 10 µg/disc (Penicillium chrysogenum) [mm] | zone of inhibition at 10 µg/disc (Lipomyces lipofer) [mm]
1 | CC1COc2c(N3CCN(C)CC3)c(F)cc3c(=O)c(C(=O)O)cn1c23 (stereo not drawn) [OFLOXACIN] | 22 | 24 | 19 | 21 | 23 | 27 | 25 | 19 | 21 | 24 |  |  |  |  |  |  |  | 
2 | Clc1ccccc1C(c1ccccc1)(c1ccccc1)n1ccnc1 [CLOTRIMAZOLE] |  |  |  |  |  |  |  |  |  |  | 18 | 19 | 18 | 16 | 16 | 17 | 21 | 18
